Rows were chosen to be rich in hits. Some 1.4% of all compounds tested hit in one or more screens of this group.
Vif inh: blocks HIV Vif function. HEK293T cells, Vif self-association by quenched fluorescence, imaging, 24 h. inhibition, % at 7.49 µM. 340,000 compounds, 0.35% hits. AID 602346; in the data active = inhibition above about 50%, passing the limit was not always enough
CAL PDZ FP-1: inhibitors of human CAL PDZ peptide binding; Q9HD26; purified CAL PDZ, TMR-peptide fluorescence polarization, 1 h; inhibition, % at 20 µM; 330,000 compounds, 0.02% hits;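 active = highest replicate inhibition of at least 40%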;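 note: plate controls were DMSO neutral control wells for no effect and unlabeled competitor peptide control wells for full effect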
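System: purified tagged CAL PDZ domain construct (CerCALP). Schedule: 1 h incubation at room temperature before polarization reading. Medium: 25 mM sodium phosphate pH 7.4, 150 mM NaCl, TCEP, IgG, Thesit. Read-out: percent inhibition from loss of millipolarization. Measured by: FP readout, S and P plane fluorescence. Probe or stimulus: fluorescent TMR peptide probe.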
CAL PDZ FP-2: inhibitors of human CAL PDZ peptide binding; inhibition, % at 24.9 µM; 300,000 compounds, 0.92% hits; purified CAL PDZ, TMR-peptide fluorescence polarization, 1 h;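 active = mean inhibition of at least 30% with at least half of replicates also reaching 30%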;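 note: 0% = DMSO neutral control and 100% = excess unlabeled competitor peptide PRC23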
PvdQ acylase: P. aeruginosa PvdQ acylase inhibition. 340,000 compounds, 0.063% hits. inhibition, % at 10 µM. purified PvdQ acylase, fluorescence plate reader; in the data active = inhibition above about 30%, passing the limit was not always enough;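 note: 0% = vehicle neutral wells and 100% = reference inhibitor wells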
Glyco luc inh: N-linked glycosylation inhibition | reporter increase, % at 12.5 µM | D54 ERlucT glycosylation luciferase reporter, 24 h; percent of 100 nM tunicamycin response | 360,000 compounds, 0.23% hits;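 active = mean luciferase reporter signal, scaled so untreated is 0 and the glycosylation-blocking control 100, at or above a set limit in every replicate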;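 note: luciferase carries N-glycosylation sites so blocking glycosylation raises the light; 0% = median of neutral control wells and 100% = median of 100 nM tunicamycin wells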
CDK5 p35 inh: inhibitors of human CDK5/p35 kinase. Recombinant CDK5/p35, ADP-Glo luminescence, 60 min. inhibition, % at 10 µM. 330,000 compounds, 0.01% hits. AID 488839;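 active = highest replicate inhibition of at least 50% and at least 75% of replicates reaching 50%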;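 note: plate controls were DMSO neutral control for no effect and GW8510 at 10 µM for full effect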
Target sequence (Q00535 whole entry, looked up): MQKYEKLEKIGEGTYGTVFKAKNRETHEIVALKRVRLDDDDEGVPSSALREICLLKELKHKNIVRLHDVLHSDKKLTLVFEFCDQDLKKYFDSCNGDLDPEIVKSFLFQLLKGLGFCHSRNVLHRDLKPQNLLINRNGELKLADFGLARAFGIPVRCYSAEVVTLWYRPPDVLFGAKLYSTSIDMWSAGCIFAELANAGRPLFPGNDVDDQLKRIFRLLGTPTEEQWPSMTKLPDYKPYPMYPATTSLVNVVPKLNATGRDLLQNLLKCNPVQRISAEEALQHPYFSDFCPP
Target sequence (Q15078 whole entry, looked up): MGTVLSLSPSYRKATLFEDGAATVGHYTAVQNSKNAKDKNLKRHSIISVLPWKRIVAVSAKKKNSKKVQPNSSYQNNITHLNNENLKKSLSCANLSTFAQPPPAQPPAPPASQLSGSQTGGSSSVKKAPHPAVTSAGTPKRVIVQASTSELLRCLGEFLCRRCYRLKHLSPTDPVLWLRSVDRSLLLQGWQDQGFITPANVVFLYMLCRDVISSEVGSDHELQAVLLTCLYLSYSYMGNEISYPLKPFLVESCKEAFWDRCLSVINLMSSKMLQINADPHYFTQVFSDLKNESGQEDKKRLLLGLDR
* hit, by the source's call; . = not tested or not shown.

SMILES | Vif inh | CAL PDZ FP-1 | CAL PDZ FP-2 | PvdQ acylase | Glyco luc inh | CDK5 p35 inh
O=C(OCn1ncc(Cl)c(Cl)c1=O)c1ccc(C(F)(F)F)cc1 | -2 | 0 | 2 | -7 | 31* | 0
CC1Cc2ccccc2N1C(=O)COC(=O)c1cccc(Br)c1 (stereo unspecified) | 9 | -2 | 182* | -17 | 2 | 0
CCC(=O)Nc1c(C)nn(-c2ccc(C)c(C)c2)c1C | 0 | -2 | 2 | 5 | -2 | 0
C=CCN1C(=O)/C(=C2/Sc3ccccc3N2CC)SC1=S | 85* | 1 | . | -7 | -2 | 0
COC(=O)C1C(O)=C(C=Nc2cccc3ccccc23)C(=O)CC1(C)C (stereo unspecified) | -2 | -2 | 60* | -16 | 1 | 2
Cc1cc(CN(C)C(=O)c2cc(COc3ccc4ncccc4c3)on2)on1 | -15 | -2 | 76* | -14 | -1 | 1
CC(C)[C@H](NC(=O)c1ccccc1F)C(=O)Nc1ccc2c(c1)OCO2 | -4 | -2 | -3 | -4 | 0 | 0
CCCCCCCCCC(=O)N/N=C/c1ccc(C)s1 | 5 | 17 | 49* | -12 | 0 | 0
CN(C)c1nc(N)nc(CSc2nnnn2-c2ccc(F)cc2)n1 | -3 | -1 | 1 | -30 | 1 | -4
COc1cc(C2C(C#N)=C(SC)NC3=C2C(=O)CCC3)ccc1O (stereo unspecified) | 4 | -1 | 89* | -14 | -7 | -2
CN(C)S(=O)(=O)c1ccc(C(=O)NCc2nnc(SCC(=O)N3CCCCCC3)o2)cc1 | 3 | -2 | 8 | 3 | 4 | 0
O=C(Nc1ccc(Cl)cc1)N1CCN(C(=O)C2CCCO2)CC1 (stereo unspecified) | 6 | 0 | -6 | -9 | 1 | -1
Cc1ccc(S(=O)(=O)CCc2nnc(N)s2)cc1C | 2 | -1 | 2 | -1 | 3 | -2
Cc1cc(C)n(-c2nnc(C)n2/N=C/c2ccco2)n1 | 10 | -1 | 0 | -9 | 0 | -4
N#CC(c1ccc(Cl)cc1)c1ncc(C(F)(F)F)cc1Cl (stereo unspecified) | -19 | -1 | -1 | 57* | -2 | -2
O=[N+]([O-])/C(C=Nc1ccccc1O)=C\Nc1ccccc1O | -14 | 0 | 35* | -8 | -2 | 0
COc1cc(/C=N/NC(=O)c2ccoc2C)ccc1O | -2 | -1 | -29 | -7 | 5 | -1
CCOC(=O)c1c(NC(=O)c2cc3n(n2)C(C(F)(F)F)CC(c2cccs2)N3)sc(C)c1C (stereo unspecified) | 0 | -2 | -2 | -1 | 98* | 1
COC(=O)c1ccc(OCC2c3cc(OC)c(OC)cc3CCN2C(=O)c2ccco2)cc1 (stereo unspecified) | 69* | -3 | . | -9 | -2 | 0
CCC1(C)Cc2c(C#N)c(SC)nc(N3CCOCC3)c2CO1 (stereo unspecified) | 53* | . | . | . | -2 | .
Cc1ccnn1CC(=O)N/N=C/c1ccc([N+](=O)[O-])s1 | 7 | -1 | 87* | -15 | 5 | 0
CC1(C(=O)Nc2cccc(OC(F)(F)F)c2)Cc2c(-c3ccc(C(N)=O)cc3)ccnc2O1 (stereo unspecified) | . | . | . | . | -10 | .
O=C(NNC(=O)c1cccc(C(F)(F)F)c1)c1ccc(-n2cnnn2)cc1 | 23 | 0 | 92* | -12 | 1 | -1
CCOC(=O)C1CCN(c2c(N3CCN(Cc4ccccc4)CC3)c(=O)c2=O)CC1 | 9 | 0 | . | -2 | 28* | -1
Oc1ccc(Nc2nc(-c3ccc4ccccc4c3)cs2)cc1 | 23 | 2 | . | -16 | 3 | -1
Cc1ccc(-c2nn3c(C)nnc3c3ccccc23)cc1S(=O)(=O)NCc1ccccc1 | 87* | -7 | . | -7 | 7 | -2
CCOc1ccc(-c2cnc3ccccc3n2)cc1 | 8 | -2 | . | 90* | -21 | 0
COC(=O)c1ccc(NC(=O)c2ccc(NS(=O)(=O)c3cccc4cccnc34)cc2)cc1 | 4 | 0 | -4 | -8 | 14 | -3
